This is an account of results in ChEMBL document CHEMBL3045505, “Antifungal activity of strawberry fruit volatile compounds against Colletotrichum acutatum” (2007).

The source made the active and inactive calls. The calls are words filed in the database; no cut-off is given here.

The test system of assay [1] is Colletotrichum acutatum. The assay is described as follows: Antifungal activity against Colletotrichum acutatum assessed as inhibition of microcyclic conidiation at 25 degC measured after 4 to 24 hr. Type of assay: functional. The method in brief:
(§1)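 C. acutatum CECT 20240 conidia (PDA, 25 °C, continuous light, 7 days) as a 100 µL droplet of 5 × 10^5 conidia mL-1 on Parafilm-covered slides in sealed Petri dishes. Volatile applied to filter paper in the vapour phase at ≥4 doses, 0.13–1351.35 µL L-1, with water control. Incubated at 25 °C and scored microscopically at 4 and 24 h. Five dishes per dose, experiment run twice.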

The test system of assay [2] is Colletotrichum acutatum. The assay is described as follows: Antifungal activity against Colletotrichum acutatum assessed as inhibition of pore appressorial formation at 25 degC measured after 4 to 24 hr. The assay is classed as functional. The method in brief:
as §1

For assay [3], the system named is Colletotrichum acutatum. The assay is described as follows: Antifungal activity against Colletotrichum acutatum assessed as inhibition of appressorium pigmentation at 25 degC measured after 4 to 24 hr. The assay is classed as functional. The method in brief:
as §1

For assay [4], the system named is Colletotrichum acutatum. In words: Antifungal activity against Colletotrichum acutatum assessed as inhibition of appressorium formation at 25 degC measured after 4 to 24 hr. Type of assay: functional. The method in brief: as §1
Assay [5] relates to Colletotrichum acutatum. The assay is described as follows: Antifungal activity against Colletotrichum acutatum assessed as inhibition of germination at 25 degC measured after 4 to 24 hr. The assay is classed as functional. The method in brief: as §1
For assay [6], the system named is Colletotrichum acutatum. In words: Antifungal activity against Colletotrichum acutatum assessed as inhibition of mycelial growth at 25 degC measured after 8 days. Type of assay: functional. The method in brief: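 A 5 mm PDA mycelial disc was placed in a sealed 74 mL dish holding 20 mL PDA. Volatile on filter paper under the lid at ≥6 doses, 33.78–1351.35 µL L-1, with extra doses for some compounds; water control. Colony diameter read after 8 days at 25 °C; five dishes per dose, run twice. MID, ID95 and ID50 from probit regression on log dose.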

Assay [7] deals with Colletotrichum acutatum. In words: Antifungal activity against Colletotrichum acutatum assessed as high disorganization of cell components at 33.78 ul/L by transmission electrol microscopy. The assay is classed as functional, organism-based.
Assay [8] relates to Colletotrichum acutatum. The assay is described as follows: Antifungal activity against Colletotrichum acutatum assessed as disruption of cell wall at 33.78 ul/L by transmission electrol microscopy. Type of assay: functional, organism-based.
Assay [9] relates to Colletotrichum acutatum. In words: Antifungal activity against Colletotrichum acutatum assessed as disruption of plasma membrane at 33.78 ul/L by transmission electrol microscopy. Type of assay: functional, organism-based.
The subject of assay [10] is Colletotrichum acutatum. In words: Antifungal activity against Colletotrichum acutatum inoculated in strawberry fruits assessed as fruit damaging at >=20 ul/L measured after 7 days. Type of assay: functional. The method in brief: (§2)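 Strawberry fruits (cv. Camarosa) at commercial maturity inoculated with 10^6 conidia mL-1. Filter paper carrying 4, 5, 10, 20 or 50 µL L-1 volatile placed next to the fruit; inoculated untreated fruit as control. Kept at 25 °C under continuous light; damage rated at 7 days (0 = intact, 1 = covered with mycelia). Eight replicates, mean ± SE.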

Assay [11] deals with Colletotrichum acutatum. In words: Antifungal activity against Colletotrichum acutatum inoculated in strawberry fruits assessed as fruit damaging at 10 ul/L measured after 7 days. Type of assay: functional. The method in brief: as §2
Assay [12] has as its system Colletotrichum acutatum. The assay is described as follows: Antifungal activity against Colletotrichum acutatum inoculated in strawberry fruits assessed as fruit damaging at 5 ul/L measured after 7 days. The assay is classed as functional, organism-based. The method in brief:
as §2

The subject of assay [13] is Colletotrichum acutatum. The assay is described as follows: Antifungal activity against Colletotrichum acutatum inoculated in strawberry fruits assessed as fruit damaging at 4 ul/L measured after 7 days. Type of assay: functional, organism-based. The method in brief: as §2

Turning to `CC/C=C\CCOC(C)=O` [(Z)-hex-3-en-1-yl acetate], the MID in assay [1] came out at 337.84 uL/L; in [2] it was 135.13 uL/L; in [3], 135.13 uL/L; in assay [4], 337.84 uL/L; in assay [5] it was 337.84 uL/L; in assay [6] it was 2476.35 uL/L. Also, the ID50 in [6] amounted to 503.11 uL/L. The ID95 in assay [6] is listed as 2063.11 uL/L.

For the compound `CCC/C=C/COC(C)=O`, the MID in assay [1] was found to be 337.84 uL/L; in [2], 135.13 uL/L; in assay [3] it was 135.13 uL/L; in assay [4], 337.84 uL/L; in assay [5], 337.84 uL/L; in assay [6], 651.35 uL/L. For the same compound, the ID50 in assay [6] was 221.62 uL/L. In addition, in assay [6], the ID95 is given as 584.86 uL/L.

`CCC/C=C/CO`: the MID in [1] is reported as 135.13 uL/L; in assay [2], 33.78 uL/L; in [3], 33.78 uL/L; in assay [4], 33.78 uL/L; in assay [5], 135.13 uL/L; in [6] it was 268.92 uL/L. For the same compound, the ID50 in assay [6] stood at 151.76 uL/L. For the same compound, the ID95 in assay [6] was 253.78 uL/L.

As for `CCCCCC=O` [HEXANAL], the MID in assay [1] was determined as 33.78 uL/L; in assay [2], 6.76 uL/L; in assay [3] it was 6.76 uL/L; in assay [4], 33.78 uL/L; in assay [5], 33.78 uL/L; in assay [6] it was 272.16 uL/L. The ID50 in [6] was found to be 151.35 uL/L. Further, in [6], the ID95 came to 256.49 uL/L.

On to `CCCCCCOC(C)=O` [HEXYL ACETATE], for which the MID in assay [1] is 1351.35 uL/L; in assay [2], 337.84 uL/L; in assay [3], 337.84 uL/L; in assay [4] it was 1351.35 uL/L; in assay [5], 1351.35 uL/L; in [6] it was 6441.89 uL/L. For the same compound, the ID50 in assay [6] stood at 718.65 uL/L. For the same compound, the ID95 in assay [6] is 5100.41 uL/L.

Take `CC/C=C\CCO` [CIS-3-HEXENOL]: the MID in assay [1] was 337.84 uL/L; in [2], 135.13 uL/L; in [3], 135.13 uL/L; in assay [4], 337.84 uL/L; in assay [5], 337.84 uL/L; in [6], 640.54 uL/L. The ID50 in [6] turned out to be 230.14 uL/L. Moreover, the ID95 in assay [6] was determined as 595 uL/L.

For `CCCCCCO` [1-HEXANOL], the MID is 337.84 uL/L in assay [1]; 33.78 uL/L in assay [2]; 33.78 uL/L in assay [3]; 337.84 uL/L in [4]; 337.84 uL/L in assay [5]; 270.27 uL/L in [6]. Moreover, the ID50 in [6] stood at 151.35 uL/L. Also, the ID95 in assay [6] is 255.14 uL/L.

In the case of `CCC/C=C/C=O`, the result in [7], in [8] and in assay [9] was Active. Moreover, the Activity in [10] worked out at 100%; in assay [11] it was 87.5%. For the same compound, the outcome in [12] and in assay [13] was inactive. Further, the MID in assay [1] worked out at 6.76 uL/L; in assay [2] it was 1.35 uL/L; in [3], 1.35 uL/L; in assay [4] it was 6.76 uL/L; in [5], 6.76 uL/L; in assay [6], 33.65 uL/L. The ID50 in assay [6] came to 26.89 uL/L. Also, the ID95 in assay [6] amounted to 32.97 uL/L.
